Experimental data from ChEMBL document CHEMBL1137866, “N-(1-Benzylpyrrolidin-3-yl)arylbenzamides as potent and selective human dopamine D4 antagonists” (Bioorg Med Chem Lett, 2004).
Active and inactive are the calls of the source. No cut-off for these calls is given here.

How the values were obtained:
D(2) dopamine receptor [1] = biological target: T1, D(2) dopamine receptor (Homo sapiens, UniProt P14416); experiment: Inhibition of [3H]spiperone binding to human Dopamine receptor D2S stably transfected in GH4C1 (rat pituitary) cells at 100 nM; settings: Pituitary gland cell
T1 sequence (P14416 whole entry): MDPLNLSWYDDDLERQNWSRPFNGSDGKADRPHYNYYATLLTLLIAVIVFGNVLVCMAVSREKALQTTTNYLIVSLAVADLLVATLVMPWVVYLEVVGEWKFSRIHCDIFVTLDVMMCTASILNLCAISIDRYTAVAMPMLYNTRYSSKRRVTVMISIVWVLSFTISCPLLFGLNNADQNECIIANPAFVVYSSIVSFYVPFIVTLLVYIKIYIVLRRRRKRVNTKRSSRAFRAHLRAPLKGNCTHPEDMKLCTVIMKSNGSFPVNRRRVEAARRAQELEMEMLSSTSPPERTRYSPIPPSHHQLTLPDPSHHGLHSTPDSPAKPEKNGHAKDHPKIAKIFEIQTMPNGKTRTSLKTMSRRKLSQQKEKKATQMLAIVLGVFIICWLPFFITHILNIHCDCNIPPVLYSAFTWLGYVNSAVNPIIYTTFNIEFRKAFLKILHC

[2] = biological target: T2, Adrenergic receptor alpha-1 (Rattus norvegicus) (UniProt P15823+P23944+P43140); experiment: Inhibition of 7-methoxy-[3H]-prazosin binding to Alpha-1 adrenergic receptor in rat frontal cortex tissue at 100 nM
[3] = biological target: T3, D(4) dopamine receptor (Homo sapiens) (UniProt P21917); experiment: Inhibition of [3H]spiperone binding to human Dopamine receptor D4.2 stably transfected in human embryonic kidney […] cells at 100 nM
T3 sequence (whole entry): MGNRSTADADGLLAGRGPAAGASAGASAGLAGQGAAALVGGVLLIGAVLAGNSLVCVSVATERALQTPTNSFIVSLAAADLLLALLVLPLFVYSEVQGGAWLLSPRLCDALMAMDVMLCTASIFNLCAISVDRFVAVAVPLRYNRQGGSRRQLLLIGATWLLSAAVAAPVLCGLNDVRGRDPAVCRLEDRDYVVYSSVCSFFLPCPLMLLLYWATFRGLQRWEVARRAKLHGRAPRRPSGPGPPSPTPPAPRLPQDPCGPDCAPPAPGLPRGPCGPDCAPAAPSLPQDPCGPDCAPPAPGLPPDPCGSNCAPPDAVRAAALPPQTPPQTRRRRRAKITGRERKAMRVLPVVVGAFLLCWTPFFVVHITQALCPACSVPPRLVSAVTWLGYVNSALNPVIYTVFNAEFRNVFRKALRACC

D(4) dopamine receptor [4] = biological target: T4, D(4) dopamine receptor (Homo sapiens, UniProt P21917); experiment: Ability to displace [3H]spiperone from human Dopamine receptor D4.2 stably transfected in human embryonic kidney […] cells
T4 sequence (P21917 whole entry): T3 sequence (whole entry)
Outline: (§1)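 Radioligand binding on stably transfected cell lines: hD4 (D4.2 subtype) in HEK […] cells and hD2 (short isoform) in GH4C1 rat pituitary cells. Ki derived by Cheng–Prusoff transformation, reported as mean of at least two determinations ± SEM.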

D(2) dopamine receptor [5] = biological target: T1, D(2) dopamine receptor; experiment: Ability to displace [3H]spiperone from human Dopamine receptor D2S stably transfected in GH4C1 (rat pituitary) cells; assay type: cell-based, Pituitary gland cell
Outline: as §1

[6] = biological target: T5, Adrenergic receptor alpha-1 (Rattus norvegicus, UniProt P15823+P23944+P43140); experiment: Binding affinity towards Alpha-1 adrenergic receptor using 7-methoxy-[3H]-prazosin as radioligand in rat frontal cortex tissue; assay type: tissue-based
T5 sequence (P15823 whole entry): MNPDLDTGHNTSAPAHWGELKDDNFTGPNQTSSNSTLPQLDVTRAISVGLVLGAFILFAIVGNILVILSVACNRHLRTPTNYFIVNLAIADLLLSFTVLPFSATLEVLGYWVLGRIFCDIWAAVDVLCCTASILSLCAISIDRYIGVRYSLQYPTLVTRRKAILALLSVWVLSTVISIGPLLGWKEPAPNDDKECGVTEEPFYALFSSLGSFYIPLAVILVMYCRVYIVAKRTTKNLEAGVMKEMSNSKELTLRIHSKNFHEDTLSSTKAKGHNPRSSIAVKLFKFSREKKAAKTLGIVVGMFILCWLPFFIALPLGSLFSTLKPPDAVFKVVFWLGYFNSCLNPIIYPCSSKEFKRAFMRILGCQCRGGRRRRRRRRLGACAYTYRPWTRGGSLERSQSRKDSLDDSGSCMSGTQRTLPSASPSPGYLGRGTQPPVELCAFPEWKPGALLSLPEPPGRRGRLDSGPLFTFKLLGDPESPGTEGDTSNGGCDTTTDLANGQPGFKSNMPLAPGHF
T5 sequence (P23944 whole entry): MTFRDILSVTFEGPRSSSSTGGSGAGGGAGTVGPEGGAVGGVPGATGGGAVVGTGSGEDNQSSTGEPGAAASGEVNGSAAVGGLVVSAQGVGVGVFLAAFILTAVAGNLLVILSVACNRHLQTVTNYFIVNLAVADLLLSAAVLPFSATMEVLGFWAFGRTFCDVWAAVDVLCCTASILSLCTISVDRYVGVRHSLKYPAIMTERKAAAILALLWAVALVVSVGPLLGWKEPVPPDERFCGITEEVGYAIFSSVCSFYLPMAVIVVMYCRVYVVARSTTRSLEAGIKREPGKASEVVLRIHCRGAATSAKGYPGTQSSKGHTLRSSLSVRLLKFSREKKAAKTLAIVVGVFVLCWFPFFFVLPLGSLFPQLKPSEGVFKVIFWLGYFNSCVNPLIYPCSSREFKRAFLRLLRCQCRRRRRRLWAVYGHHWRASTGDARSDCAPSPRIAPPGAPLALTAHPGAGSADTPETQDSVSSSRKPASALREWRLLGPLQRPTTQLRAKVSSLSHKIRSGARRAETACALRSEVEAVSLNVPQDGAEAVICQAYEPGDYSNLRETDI
T5 sequence (P43140 whole entry): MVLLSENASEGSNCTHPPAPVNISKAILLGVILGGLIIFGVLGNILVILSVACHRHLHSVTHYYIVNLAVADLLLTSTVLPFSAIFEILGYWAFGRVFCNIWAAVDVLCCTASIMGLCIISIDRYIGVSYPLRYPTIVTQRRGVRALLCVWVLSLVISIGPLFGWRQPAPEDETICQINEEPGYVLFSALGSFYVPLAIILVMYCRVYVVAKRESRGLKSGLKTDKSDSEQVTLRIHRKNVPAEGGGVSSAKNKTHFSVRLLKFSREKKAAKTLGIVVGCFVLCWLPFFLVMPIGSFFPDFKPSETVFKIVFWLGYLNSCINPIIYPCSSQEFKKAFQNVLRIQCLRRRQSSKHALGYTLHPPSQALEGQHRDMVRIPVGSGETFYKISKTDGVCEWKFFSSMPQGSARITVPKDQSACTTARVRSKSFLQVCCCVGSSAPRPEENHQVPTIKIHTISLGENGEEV
Outline: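 Rat frontal cortex tissue as α1 receptor source, 7-methoxy-[3H]-prazosin as radioligand, clozapine as reference. Ki obtained by Cheng–Prusoff transformation; mean of at least two determinations ± SEM.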

D(4) dopamine receptor [7] = biological target: T4, D(4) dopamine receptor; experiment: Inhibitory concentration required to reverse the dopamine inhibition of forskolin-stimulated adenyl cyclase activity in CHO cells stably expressing hD4 receptor; assay type: functional, cell-based
[8] = biological target: T2, Adrenergic receptor alpha-1 (Rattus norvegicus); experiment: Inhibition of 7-methoxy-[3H]-prazosin binding to Alpha-1 adrenergic receptor in rat frontal cortex tissue at 100 nM; IA denotes inactive
D(2) dopamine receptor [9] = biological target: T1, D(2) dopamine receptor; experiment: Inhibition of [3H]spiperone binding to human Dopamine receptor D2S stably transfected in GH4C1 (rat pituitary) cells at 100 nM; IA denotes inactive; settings: Pituitary gland cell

| Structure (SMILES) | Ki (D(4) dopamine receptor [4]) [nM] | Ki (D(2) dopamine receptor [5]) [nM] | Ki [6] [nM] | other results |
| --- | --- | --- | --- | --- |
| CN(C(=O)c1ccc(-c2ccsc2)cc1)[C@H]1CCN(Cc2ccccc2)C1 |  |  |  | inhibition (D(2) dopamine receptor [1]): 7.4%; inhibition [2]: 0.29%; inhibition [3]: 40% |
| O=C(NC1CCN(Cc2ccccc2)C1)c1ccc(-c2ccc(C(F)(F)F)cc2)cc1 (configuration not stated) | 17 | 8000 |  |  |
| O=C(N[C@@H]1CCN(Cc2ccccc2)C1)c1ccc(-c2cccs2)cc1 | 24 | 1500 | 330 |  |
| O=C(NC1CCN(Cc2ccccc2)C1)c1cccc(-c2ccccc2)c1 (configuration not stated) | 4 | 150 |  |  |
| O=C(N[C@H]1CCN(Cc2ccccc2)C1)c1ccc(-c2ccsc2)cc1 | 2 | 1000 | 610 |  |
| O=C(N[C@H]1CCN(Cc2ccccc2)C1)c1cccc(-c2ccsc2)c1 | 2 | 70 | 140 |  |
| CSc1ccc(-c2ccc(C(=O)NC3CCN(Cc4ccccc4)C3)cc2)cc1 (configuration not stated) | 17 | 4000 |  |  |
| O=Cc1ccc(-c2ccc(C(=O)NC3CCN(Cc4ccccc4)C3)cc2)cc1 (configuration not stated) | 70 | 3700 |  |  |
| O=C(N[C@@H]1CCN(Cc2ccccc2)C1)c1ccc(-c2ccsc2)cc1 | 18 | 900 | 170 |  |
| O=S(=O)(N[C@H]1CCN(Cc2ccccc2)C1)c1ccc(-c2cccs2)cc1 |  |  |  | inhibition [8]: inactive; inhibition [3]: 13%; inhibition (D(2) dopamine receptor [9]): inactive |
| O=C(NC1CCN(Cc2ccccc2)C1)c1ccc(-c2cccc(F)c2)cc1 (configuration not stated) | 17 | 4000 |  |  |
| O=Cc1ccccc1-c1ccc(C(=O)NC2CCN(Cc3ccccc3)C2)cc1 (configuration not stated) | 36 | 3100 |  |  |
| O=C(N[C@H]1CCN(Cc2ccccc2)C1)c1ccc(-c2cccs2)cc1 | 3 | 980 | 1200 |  |

Continued, in another order:

| Ki (D(4) dopamine receptor [4]) [nM] | Ki (D(2) dopamine receptor [5]) [nM] | Ki [6] [nM] | Structure (SMILES) | other results |
| --- | --- | --- | --- | --- |
| 2 | 1200 |  | O=C(NC1CCN(Cc2ccccc2)C1)c1ccc(-c2ccsc2)cc1 (configuration not stated) |  |
| 24 | 5000 |  | Nc1cccc(-c2ccc(C(=O)NC3CCN(Cc4ccccc4)C3)cc2)c1 (configuration not stated) |  |
| 3 | 840 |  | O=C(NC1CCN(Cc2ccccc2)C1)c1ccc(-c2cccs2)cc1 (configuration not stated) |  |
| 5 | 2600 |  | O=C(NC1CCN(Cc2ccccc2)C1)c1ccc(-c2ccc(Cl)cc2)cc1 (configuration not stated) |  |
| 3 | 600 |  | O=C(NC1CCN(Cc2ccccc2)C1)c1ccc(-c2ccccc2)cc1 (configuration not stated) | IC50 (D(4) dopamine receptor [7]): 1500 nM |
| 1.5 | 60 | 160 | O=C(N[C@H]1CCN(Cc2ccccc2)C1)c1cccc(-c2cccs2)c1 |  |
| 3.4 | 94 | 170 | O=C(N[C@@H]1CCN(Cc2ccccc2)C1)c1cccc(-c2ccsc2)c1 |  |
| 8 | 120 |  | O=C(NC1CCN(Cc2ccccc2)C1)c1ccc(-c2ccc(F)cc2)cc1 (configuration not stated) |  |
